# In the library only some 1.3% were active in any assay of this set; here they are far more common.
# Hep lipid drop – hepatic lipid droplet formation modulation; AML12 mouse hepatocytes, oleate lipid droplets, BODIPY imaging; inhibition, % at 6.5 µM; 240,000 tested, 0.4% active; AID 1656;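 active means lipid droplet intensity inhibited by at least 50%, with more than 500 cells counted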
#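 Test system: AML12 mouse liver cells; schedule: overnight exposure; technique: high-content imaging of BODIPY-stained droplets and DAPI nuclei; read-out: % inhibition of corrected integrated BODIPY droplet signal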
# procasp3 activ – activators of human procaspase-3; P42574; recombinant procaspase-3 D3A, Ac-DEVD-pNA absorbance 405 nm; activation, % at 8.5 µM; 330,000 tested, 0.11% active; AID 463141;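 active means activation above the mean of all tested compounds plus 3 SD, cut at about 21% in these data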;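 further: 0% = DMSO alone and 100% = DMSO wells spiked with extra 5 µM PC-3 D3A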
#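 Assay system: Procaspase-3 D3A mutant, all three cleavage aspartates alanine. Buffer or medium: Zinc-free HEPES saline buffer with Triton X-100. Times: 1 h compound preincubation, 2 h substrate hydrolysis at 25 °C. Measured by: 405 nm absorbance of p-nitroaniline, reads at 0 and 120 min. Read-out basis: percent activation relative to control range. Replicates: singlicate.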
# VLA-4 inh – inhibition in a human VLA-4 binding assay | P13612 | VLA-4 expressing cells, ligand binding flow cytometry | inhibition, % (about 7 µM as worked out from the volumes in the protocol) | 330,000 tested, 0.2% active | AID 2557; in the data active means inhibition above about 50%
# procasp7 counter – counter-screen for procaspase-3 activators: activators of human procaspase-7 | activation, % at 8.5 µM | 330,000 tested, 0.093% active | P55210 | AID 463210 | recombinant procaspase-7, Ac-DEVD-pNA absorbance 405 nm; D23A/D198A/D206A triple mutant, cannot self-cleave; scale: DMSO 0, 5 µM enzyme 100;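 active means percent activation above the screen-wide mean plus 3 SD, cut at about 25% in these data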
#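 Assay system: Uncleavable procaspase-7 mutant enzyme; Input: 2 µM procaspase-7 mutant as dispensed; Also added: DEVD-pNA substrate; Medium: Zinc-free HEPES pH 7.4 with 300 mM NaCl, 0.01% Triton X-100; Timing: 1 h compound preincubation, 2 h substrate cleavage, 25 °C; Measured by: Epi-absorbance of released pNA at 405 nm, two timepoints.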
# GRK2 inh – human GRK2 inhibition via aptamer displacement. P25098. bead flow cytometry, FAM-aptamer displacement from GRK2. inhibition of aptamer binding, % at 10 µM. 330,000 tested, 0.59% active. AID 488847;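 active means inhibition of aptamer binding above 40%, roughly 3 SD of noise, on plates passing a quality check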;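 further: median bead fluorescence of bound FAM aptamer so fluorescent compounds give negative values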
# JMJD2C inh – human JMJD2C demethylase inhibition. Q9H3R0. GST-JMJD2C(1-420) H3K9me3 demethylation, DELFIA europium. inhibition, % at 2.35 µM. 330,000 tested, 0.069% active. AID 2099;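 active means more than half of a compound's replicate wells show inhibition beyond 50%, single wells judged on their own value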;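 further: signal counts dimethyl H3K9 product captured on neutravidin plate; 0% = median of DMSO wells and 100% = 0.3 times that DMSO median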
# Target sequence (Q9H3R0 1-420 limits assumed): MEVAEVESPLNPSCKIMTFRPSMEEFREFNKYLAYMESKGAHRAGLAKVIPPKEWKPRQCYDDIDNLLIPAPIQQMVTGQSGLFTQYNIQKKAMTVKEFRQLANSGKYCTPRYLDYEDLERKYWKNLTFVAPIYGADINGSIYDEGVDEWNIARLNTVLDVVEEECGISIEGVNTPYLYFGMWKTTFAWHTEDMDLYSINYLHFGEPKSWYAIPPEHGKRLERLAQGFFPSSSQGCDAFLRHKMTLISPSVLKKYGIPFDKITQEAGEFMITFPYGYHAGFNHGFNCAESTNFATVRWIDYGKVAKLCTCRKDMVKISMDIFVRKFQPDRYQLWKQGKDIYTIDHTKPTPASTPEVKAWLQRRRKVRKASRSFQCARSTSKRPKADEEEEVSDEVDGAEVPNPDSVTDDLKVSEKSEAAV
# proCasp7 act trip – counter-screen: procaspase-7 (human) activation in triplicate. shares compounds with procasp3 activ. recombinant procaspase-7, Ac-DEVD-pNA absorbance; asp23/198/206-to-Ala mutant, cannot self-cleave. activation, % at 8.5 µM. 210 tested, under 10 active. AID 488941;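 active means mean activation above a set limit taken from an earlier procaspase-7 screen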;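 further: 0% = DMSO wells and 100% = DMSO plus 5 µM procaspase-7 enzyme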
# procasp3 conf – confirmation of human procaspase-3 activators | shares compounds with procasp3 activ | recombinant PC-3 D3A, Ac-DEVD-pNA absorbance 405 nm; 100% is higher-enzyme control | activation, % at 8.5 µM | 210 tested, 10% active;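 active means mean activation above a set limit carried over from the earlier primary screen, cut at about 22% in these data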
# * marks the source's active call; other numbers are inactive results; ? = inconclusive; / = no result shown.
SMILES,Hep lipid drop,procasp3 activ,VLA-4 inh,procasp7 counter,GRK2 inh,JMJD2C inh,proCasp7 act trip,procasp3 conf
CCOC(=O)C1CCN(C(=O)c2cccc(S(=O)(=O)N3c4ccccc4CC3C)c2)CC1 (stereo unspecified),/,8,3,-8,0,4,/,/
N=c1c(S(=O)(=O)c2ccccc2)cc2c(=O)n3ccccc3nc2n1C1CCCC1,11,30*,-4,-17,0,-27,-22,-14
O=C(O)c1nn(CCOc2ccc(Br)cc2)c(=O)c2ccccc12,-12,14,14,0,2,14,/,/
c1ccc(C2=NN(c3ccccc3)C(c3ccco3)C2)cc1 (stereo unspecified),-1,26*,2,24,1,0,-20,-15
CCNC(=S)N1CCc2cc(OC)c(OC)cc2C1COc1ccc(OC)cc1 (stereo unspecified),16,2,11,6,1,-12,/,/
CC(=O)Oc1ccc(-c2cc3c(OC(C)=O)cc(OC(C)=O)cc3oc2=O)cc1,/,52*,-3,9,1,-3,-21,-14
O=C(CSc1nc2ccsc2c(=O)n1Cc1ccccc1)NCc1ccco1,24,2,-5,4,2,-4,/,/
CN(C)/C=N/C1=C(C#N)C(c2ccc(Br)cc2)c2ccc3ccccc3c2O1 (stereo unspecified),/,29*,-9,14,0,-15,-22,-10
COc1ccccc1-c1nnc(SCC(=O)NC2CCCCC2)n1C,2,3,0,-3,0,-3,/,/
O=c1[nH]c2ccccc2nc1-c1cccs1,/,34*,-3,1,6,2,-22,-14
CCn1c(NCc2cccc(OC)c2OC)nc2ccccc21,13,22*,-9,17,1,-6,4,2
CCOC(=O)[C@@H]1[C@H]2COc3ccc(Br)cc3[C@H]2N2C(=O)N(c3ccc(Cl)cc3)C(=O)[C@]12C,/,-1,27,1,0,-5,/,/
O=C(O)c1nn(CCOc2ccccc2F)c(=O)c2ccccc12,-22,22*,10,6,0,-2,0,3
Cc1c(CCC(=O)O)c(=O)oc2cc(O)ccc12,/,24*,9,21,0,-2,-21,-12
CCCCCCc1cc2cc(C(=O)OCC)c(=O)oc2cc1O,17,36*,2,20,1,8,-21,-13
NS(=O)(=O)c1ccc(NC(=O)c2ccc(-c3ccccc3)cc2)cc1,-7,/,/,/,/,/,/,/
O=C(NC(=S)Nc1ccccn1)c1ccc([N+](=O)[O-])cc1,2,7,-12,1,0,48,/,/
CC(Sc1nncs1)C(=O)Nc1ccc2c(c1)OCCO2 (stereo unspecified),/,22*,11,3,0,-5,-1,7
CCCCn1c(N)c(N(CC)C(=O)c2cccc(S(=O)(=O)N3CCN(C)CC3)c2)c(=O)[nH]c1=O,/,24*,6,6,0,0,4,7
CCOc1ccc(-c2c(C(=O)N/N=C/c3ccc(C)s3)nnn2-c2nonc2N)cc1,-27,26*,1,-6,3,0,-3,-4
O=C1NN(c2cccc(Br)c2)C(=O)/C1=C/c1cccs1,0,0,2,-6,1,3,/,/
COc1ccc(-c2csc(NC(=O)CSc3nnc(Nc4ccccc4C)s3)n2)cc1,?,-1,-7,3,0,-11,/,/
Oc1c(Br)cc(Br)cc1/C=N/NC(=S)N[C@H]1CC2C=CC1C2 (stereo partly specified),-3,23*,12,19,1,-1,19,31*
CCOc1cc(NC(=S)NCC2CCCO2)c(OCC)cc1NC(=O)c1cccc(F)c1 (stereo unspecified),-3,0,-2,-6,0,-3,/,/
Cc1ccc(NC(=O)CN2CCC(C(=O)c3ccc(F)cc3)CC2)cc1,13,38*,14,8,0,2,2,5
SMILES,Hep lipid drop,procasp3 activ,VLA-4 inh,procasp7 counter,GRK2 inh,JMJD2C inh,proCasp7 act trip,procasp3 conf
Cc1cccc(NC(=O)CSCC(=O)Nc2cccc3ncccc23)c1,/,1,-12,10,2,-2,/,/
CCn1c(C)nc2cc(C(=O)NNC(=O)[C@@H](NC(=O)c3cc(OC)cc(OC)c3)C(C)C)ccc21,/,9,6,12,0,0,/,/
CC(C)C(=O)N(Cc1ccc(F)cc1)Cc1nc2ccccc2c(=O)[nH]1,-19,6,15,9,4,-9,/,/
COc1ccc(-n2c(CCc3ccccc3)nnc2SCC(=O)NCc2ccccc2)cc1,2,59*,4,-4,0,-2,0,4
CCCC1(c2ccccc2)NC(=O)N(CC(=O)NCc2ccc(C)cc2)C1=O (stereo unspecified),23,0,-1,0,14,13,/,/
CCC(=O)c1ccc(OCC(=O)c2ccc3c(c2)NC(=O)CO3)cc1,2,23*,13,4,1,4,4,4
C=CCn1c(=NC(=O)c2cc(-c3cccs3)nc3ccccc23)sc2cc(S(N)(=O)=O)ccc21,-6,78*,-10,14,0,7,15,20
CC(CNS(=O)(=O)c1ccccc1)(c1ccccc1)N1CCCCC1 (stereo unspecified),-10,5,2,2,5,25,/,/
O=C1OCCN1C(=O)[C@H]1[C@H](c2ccc(Cl)cc2)C(c2ccc(F)cc2)=NN1c1ccc(Br)cc1,/,27*,/,16,1,/,-23,-13
COc1ccc(C(=O)Nc2ccccc2NC(=O)c2ccco2)c(OC)c1,2,1,11,1,0,-3,/,/
O=C(CSc1nnnn1-c1ccccc1)Nc1ncc(Cc2cccc(Cl)c2Cl)s1,-7,-7,-6,-2,4,-20,/,/
COc1ccc([N+](=O)[O-])cc1NC(=O)c1cccs1,5,-2,4,11,1,31,/,/
COc1cc(OC)cc(C(=O)O/N=C(\N)c2ccccn2)c1,22,-4,7,8,2,0,/,/
CN(C)c1cccc(C(=O)NCc2ccccc2Cl)c1,-10,8,-5,2,2,0,/,/
O=C(COC(=O)c1ccc(S(=O)(=O)NCc2ccco2)cc1)NCC1CCCCC1,-1,-9,14,-4,22,-2,/,/

# Compound activity deposited in PubChem BioAssay by several laboratories.
